Assay results from ChEMBL document CHEMBL4689842, “EUbOPEN Chemogenomics Library wave 1” (2021).

Tested on: U2OS
Assay: Multiplex assay against U2OS
Type: toxicity, cell-based
Details: human
Outline: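 Live cells were stained at seeding with Hoechst33342, BioTracker Green Microtubule Cytoskeleton Dye, MitoTracker Red and Annexin V Alexa Fluor 680. Following compound addition, they were imaged on a CQ1 microscope at 37°C and 5% CO2 and gated by CellPathfinder machine learning into Hoechst high-intensity objects or normal cells, with normal cells split into healthy, pyknosed or fragmented nuclei and pyknosed cells into mitotic or apoptotic. Tubulin, mitochondrial-mass and membrane-permeability phenotypes are per cents of healthy-nucleus cells.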

[1] = 12 h, 1 µM, compound concentration 1 uM, replicate 1
[2] = 12 h, 1 µM, compound concentration 1 uM, replicate 2
[3] = 12 h, 10 µM, compound concentration 10 uM, replicate 1
[4] = 12 h, 10 µM, compound concentration 10 uM, replicate 2
[5] = 24 h, 1 µM, compound concentration 1 uM, replicate 1
[6] = 24 h, 1 µM, compound concentration 1 uM, replicate 2
[7] = 24 h, 10 µM, compound concentration 10 uM, replicate 1
[8] = 24 h, 10 µM, compound concentration 10 uM, replicate 2

O=c1[nH]c2ccccc2n1C1CCN(Cc2ccc(-c3[nH]c4cc5ncnc5cc4nc3-c3ccccc3)cc2)CC1
Population Apoptotic (%) [1]: 44%
Population Fragmented Nuclei (%) [1]: 6%
Population Healthy Nuclei (%) [1]: 87%
Population Hoechst High Intensity Objects (%) [1]: 5%
Population Membrane Permeable-Phenotype (%) [1]: 37%
Population Mitochondria Different-Phenotype (%) [1]: 11%
Population Mitotic Cells (%) [1]: 55%
Population Normal (%) [1]: 94%
Population Pyknosed Nuclei (%) [1]: 5%
Population Tubulin-Different-Phenotype (%) [1]: 24%
Total Cell Count [1]: 162
Population Apoptotic (%) [2]: 37%
Population Fragmented Nuclei (%) [2]: 7%
Population Healthy Nuclei (%) [2]: 85%
Population Hoechst High Intensity Objects (%) [2]: 8%
Population Membrane Permeable-Phenotype (%) [2]: 25%
Population Mitochondria Different-Phenotype (%) [2]: 16%
Population Mitotic Cells (%) [2]: 62%
Population Normal (%) [2]: 91%
Population Pyknosed Nuclei (%) [2]: 7%
Population Tubulin-Different-Phenotype (%) [2]: 23%
Total Cell Count [2]: 124
Population Apoptotic (%) [3]: 30%
Population Fragmented Nuclei (%) [3]: 19%
Population Healthy Nuclei (%) [3]: 66%
Population Hoechst High Intensity Objects (%) [3]: 4%
Population Membrane Permeable-Phenotype (%) [3]: 29%
Population Mitochondria Different-Phenotype (%) [3]: 61%
Population Mitotic Cells (%) [3]: 69%
Population Normal (%) [3]: 95%
Population Pyknosed Nuclei (%) [3]: 13%
Population Tubulin-Different-Phenotype (%) [3]: 100%
Total Cell Count [3]: 173
Population Apoptotic (%) [4]: 46%
Population Fragmented Nuclei (%) [4]: 38%
Population Healthy Nuclei (%) [4]: 51%
Population Hoechst High Intensity Objects (%) [4]: 7%
Population Membrane Permeable-Phenotype (%) [4]: 54%
Population Mitochondria Different-Phenotype (%) [4]: 75%
Population Mitotic Cells (%) [4]: 53%
Population Normal (%) [4]: 92%
Population Pyknosed Nuclei (%) [4]: 9%
Total Cell Count [4]: 142
Population Apoptotic (%) [5]: 42%
Population Fragmented Nuclei (%) [5]: 7%
Population Healthy Nuclei (%) [5]: 83%
Population Hoechst High Intensity Objects (%) [5]: 5%
Population Membrane Permeable-Phenotype (%) [5]: 31%
Population Mitochondria Different-Phenotype (%) [5]: 12%
Population Mitotic Cells (%) [5]: 57%
Population Normal (%) [5]: 94%
Population Pyknosed Nuclei (%) [5]: 9%
Population Tubulin-Different-Phenotype (%) [5]: 16%
Total Cell Count [5]: 211
Population Apoptotic (%) [6]: 41%
Population Healthy Nuclei (%) [6]: 81%
Population Hoechst High Intensity Objects (%) [6]: 3%
Population Membrane Permeable-Phenotype (%) [6]: 14%
Population Mitochondria Different-Phenotype (%) [6]: 15%
Population Mitotic Cells (%) [6]: 58%
Population Normal (%) [6]: 96%
Population Pyknosed Nuclei (%) [6]: 11%
Total Cell Count [6]: 157
Population Apoptotic (%) [7]: 55%
Population Fragmented Nuclei (%) [7]: 19%
Population Healthy Nuclei (%) [7]: 50%
Population Hoechst High Intensity Objects (%) [7]: 6%
Population Membrane Permeable-Phenotype (%) [7]: 53%
Population Mitochondria Different-Phenotype (%) [7]: 91%
Population Mitotic Cells (%) [7]: 44%
Population Normal (%) [7]: 93%
Population Pyknosed Nuclei (%) [7]: 30%
Total Cell Count [7]: 174
Population Apoptotic (%) [8]: 80%
Population Fragmented Nuclei (%) [8]: 28%
Population Healthy Nuclei (%) [8]: 38%
Population Hoechst High Intensity Objects (%) [8]: 14%
Population Membrane Permeable-Phenotype (%) [8]: 72%
Population Mitochondria Different-Phenotype (%) [8]: 88%
Population Mitotic Cells (%) [8]: 19%
Population Normal (%) [8]: 85%
Population Pyknosed Nuclei (%) [8]: 32%
Population Tubulin-Different-Phenotype (%) [8]: 100%
Total Cell Count [8]: 130
